Test system: MS2 coat protein
Assay: apparent Kd, MS2 coat protein; higher = weaker binding; RNA-MaP array; FMN 200 µM where present
Method in brief: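 Binding was read on Illumina sequencing-chip clusters where stalled E. coli RNA polymerase had transcribed each design. A titration of SNAP-549-labelled MS2 coat protein began at 0.7 or 1.5 nM and doubled to 3 µM, once without ligand and once with constant ligand, in 100 mM Tris-HCl pH 7.5, 80 mM KCl, 4 mM MgCl2, BSA, DTT, yeast tRNA and Tween-20. The apparent Kd is the median of filtered per-cluster binding-curve fits, based on green signal normalised to red-channel RNA signal and control-cluster median Fmax.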

[1] = designed as: OFF switch for flavin mononucleotide, no ligand
[2] = ligand present: flavin mononucleotide, designed as: OFF switch for flavin mononucleotide
[3] = designed as: ON switch for flavin mononucleotide, no ligand
[4] = ligand present: flavin mononucleotide, designed as: ON switch for flavin mononucleotide

Row | Sequence | apparent Kd [1] | apparent Kd [2] | apparent Kd [3] | apparent Kd [4]
1 | GUCAGCUCGUGAGGAUAUACAACACUGCUUCGGCAGUGUAUUACGAUCACAUGAGGAUCACCCAUGUAGAAGGCACGAGCUGAU | 15.2 nM | 307 nM |  | 
2 | UCGUAUAUACAAGGAUAUCAAUUAUUGCUAAAUUCAACAUGAGGAUCACCCAUGUAACUAUGGAGUGAGAAGGUGUAAUGACUU |  |  | 504 nM | 476 nM
3 | AACCGCGACCGGCCUGGCACGCCGAGAAGGGUACGUGACCUGCUUUACAUGAGGAUCACCCAUGUACAGGAUAUCGGAUAGCCG |  | 7.28 nM |  | 
4 | GUCAGCUCGUGAGGAUAUACAACACUGCUUCGGCAGUGUGUUAAGAUCACAUGAGGAUCACCCAUGUAGAAGGCACGAGCUGAU | 7.69 nM | 88.9 nM |  | 
5 | CCUAGUCACUCACAUGAGGAUCACCCAUGUCGGUGCCGCCGACAGGAUAUCUAAAUGUAAAAUCUAGAGAAGGGUCGAACCAUC |  |  | 455 nM | 609 nM
6 | AAUAAUAAGGAGGAUAUCGUAUCGGAGACGAUACGAGAAGGCUUAACAUGAGGAUCACCCAUGUUCCUCAAUAA | 35 nM | 76.7 nM |  | 
7 | CAACCACAUGAGGAUCACCCAUGUGAGGAUAUGAUACUAUGUACUUCGGUACAUAGUAUCAGAAGGCACAGGUG | 82 nM | 73.4 nM |  | 
8 | GCCAUCCUAUGAGGAUAUGACACCGAAACGGUGUCAGAAGGCAUGUCGAUAGACAUGAGGAUCACCCAUGUUUACAGGAUGGCA |  |  | 132 nM | 22 nM
9 | AGAUCACAUGAGGAUCACCCAUGUGAGGAUAUGGACUGAAGAGCUUCGGCUCUUCAGUCCAGAAGGCACUAUGA | 27.3 nM | 35 nM |  | 
10 | AAAUUGUCAGGAUAUCCAACUAUACGAAAUAUAUAUACACAGGAGAAGGGACAUGAGGAUCACCCAUGUUUGAA | 24.6 nM | 19.1 nM |  | 
11 | AAGGUGUUAGGAUAUCGUAGUUUGAGGCAGACGGGAUUUUGCGAGAAGGAACAUGAGGAUCACCCAUGUAGGAU | 27.2 nM | 30.4 nM |  | 
12 | UUUGCAUGACGAGGAUAUCAUUUAUUUCUUGAUUGAGAAGGCGUUCUUUUUAAUACCUAACAUGAGGAUCACCCAUGUGACAGU |  |  | 17.9 nM | 13.2 nM
13 | GUAGCUAACGGAGGAUAUUCAUACCGGAAACGGACAUGAGGAUCACCCAUGUGGCGAAAGCCAUGGGAGAAGGCCGUUAGCUAC |  |  | 918 nM | 147 nM
14 | UAAUCUCAGAUAGGAUAUAUAGGAUGAUUUAAGACCGAACAUGAGGAUCACCCAUGUGAUUAUUUGUAGAAGGAUCAAUGACCC |  |  | 72.4 nM | 79.2 nM
15 | GGGCCCGGUGUGAGGAUAUGGGCCCGGAAACGGGCCCAGAAGGCACAUGAGGAUCACCCAUGUAAGCCGGGCCC | 15.4 nM | 15.7 nM |  | 
16 | GACAUGAGGAUCACCCAUGUCCAACCAGAAGGCCAGAAACCAGGCCCUUGUAUCGGGCUUGGGAUGGAGGAUAUGGGCGCCGAA |  |  | 61.4 nM | 31.6 nM
17 | UUAUGGAGGUAGGAUAUCAUGACGUCUUAGUUGUGAGAAGGGCUUACAUGAGGAUCACCCAUGUGGUGUUUUUG | 584 nM | 192 nM |  | 
18 | AGAAACAGAGGAUAUCGCGGACAGCACAUGAGGAUCACCCAUGUGAUGCUCCGCGGGCCGCGAGAAGGCUGAAAUG | 15.1 nM | 36.8 nM |  | 
19 | AAAAAACAUGAGGAUCACCCAUGUCAAAAGACGUGAGGAUAUGUACAGACUUCGGUCUGUACAGAAGGCAUGUCAA |  |  | 30.1 nM | 16.5 nM
20 | UAGGAGUCAGGAUAUGCGAGAGAUGGAAGUAAGGGAUGAGAGCAGAAGGGACAUGAGGAUCACCCAUGUAAGGA | 39.7 nM | 37.8 nM |  | 
21 | ACGUGUUAUACAGGAUAUGUUUAGGUACAAUCAUCCAGAUAUUAAUUUAUAACAGAAGGGUAAACAUGAGGAUCACCCAUGUCA | 18.4 nM | 15.1 nM |  | 

Row | Sequence | apparent Kd [1] | apparent Kd [2] | apparent Kd [3] | apparent Kd [4]
22 | GUAGCAUACCGAGGAUAUCUAUCCCGGAAACGGACAUGAGGAUCACCCAUGUGGCGAAAGCCUUGGGAGAAGGCGGAAUGCUAC |  |  | 46.7 nM | 17.2 nM
23 | GUAGCAUCAAUUAUACAUGAGGAUCACCCAUGUUACAUGGGUAAGGAUAUUGAGGUUAUUAUUGGCAAGAAGGUACUAUGCUAC |  |  | 409 nM | 168 nM
24 | GGGCUGCGACGCAGCCCAACAAAACAUGAGGAUCACCCAUGUCAGGAUAUACCGAUGCAGCAUCUGUAGAAGGGACAGAUCCAA | 90.4 nM | 92.4 nM |  | 
25 | GUAGAACAUGAGGAUCACCCAUGUGAGGGCGCAUGAGGAUAUGUCCGUACCUAGCAUACGAUAGAAGGCAUGGUGC |  |  | 38.7 nM | 27.4 nM
26 | UGGUACAUGGGAGGAUAUGGGUUGAUAACAUGAGGAUCACCCAUGUUAAAUAUGCCGAGAGGCAACUAGAAGGCCCAUGUACCU |  |  | 482 nM | 38.2 nM
27 | AAGUAGUGAGGAUAUACAUGGAUAUACAUUCAUGUGGACCUACAUGAGGAUCACCCAUGUAGAAGGCACUACUA | 42.6 nM | 61.6 nM |  | 
28 | AAAAUUUAUUGAGGAUAUUCAUACACUGCAUACGGAGAAGGCAAACAAUCAUGAGGACAUGAGGAUCACCCAUGUUGUGACCAU |  |  | 18.9 nM | 15.8 nM
29 | GCCGGGUGGGUAGGAUAUGGCUAUGUCUCAUUGCUAGAAGGACCAACUGCUACAUGAGGAUCACCCAUGUCGUAGUGCACCCGG |  |  | 138 nM | 28.9 nM
30 | GUAGCAUACCGAGGAUAUUCACAUAAUAAAUAAACAUGAGGAUCACCCAUGUGGCGAAAGCCUAGGGAGAAGGCGGAAUGCUAC |  |  | 76 nM | 18.7 nM
31 | CAUGGACGGUUAGGAUAUGACCUUUAAUGAAAGUCAGAAGGGAUCGCACAUGAGGAUCACCCAUGUCGCAGACUCGGGCGACUU | 14.9 nM | 21.1 nM |  | 
32 | GGUACCAACACAGGAUAUGCAAUCCUUUGGGUUGCAGAAGGGUGAAACAUGAGGAUCACCCAUGUGGUGCCAGGGCGUGAGCCC |  |  | 1290 nM | 104 nM
33 | UUUGUUUGCGGAGGAUAUAUAAGUGGAUCACCCAUAGAAGGCCGAACAUGAGGAUCACCCAUGUUACAUGAGGAUCACCCAUGU | 45.8 nM | 51.5 nM |  | 
34 | UAAUUGUGAGGAUAUUCGUUUUUCUCGGAGACGAGAAGAACGGAGAAGGCACAUGAGGAUCACCCAUGUUCCUU | 18 nM | 91.7 nM |  | 
35 | UGAUAGGACAGAGGAUAUACGUAUAGUUACCUCUACAUGAGGAUCACCCAUGUAGAAGGCUGUCCUAUCUAAGUCGGAAACGAC | 4.77 nM | 5.78 nM |  | 
36 | UAAAUACAUGAGGAUCACCCAUGUGAGGAUAUCCGAUGAUUCGGAGAAAUGACCCGUUGGAGAAGGCAUAGGGC | 30.8 nM | 22.7 nM |  | 
37 | UUGAGGAAUUAAGGAUAUUGAGUACAUAUGUUUAACAUGAGGAUCACCCAUGUGGGUUGCGGUAUCGAGAAGGUAAAUUACAAG |  |  | 129 nM | 133 nM
38 | UAGUAUAAGGGCAUUAAACAUGAGGAUCACCCAUGUACAAUAGAGGAUAUGCAUUUCGGUUUAGAGUAGAAGGUUAGAGAAUAU | 31.3 nM | 38.1 nM |  | 
39 | AAGGACUGAAUAAAUAACUCAAAUACAUGAGGAUCACCCAUGUAGGAUAUCGUCAGGAAUACUGACGAGAAGGACAUACAGUCC | 14 nM | 20.2 nM |  | 
40 | AUAUUUAUUUAGAAGGACAUGAGGAUCACCCAUGUCGCUGGGCGCGGGAAACCGUGCGCGGCCAUGUAGGAUAUAGGUAGAUAU | 14.4 nM | 12.4 nM |  | 
41 | UUACUCAUGUAAGGAUAUGCAGCCGUUUCGGCUGCAGAAGGUACUAUAAUACAUGAGGAUCACCCAUGUCUUUUUAAAUUAGAC |  |  | 111 nM | 49.7 nM
42 | UGAUACUAAGAGAAGGUUCAAACUACAUAUUACAUACAUGAGGAUCACCCAUGUUGGUGAAUAAGAAAGGAUAUUUUACUAUAU | 25.7 nM | 21.6 nM |  | 

Source: the EternaBench riboswitch data
